Test results published in article PMC7280087 (Drug Design, Development and Therapy, 2020).
pKi: −log10 of the molar value.

Tests used:
[1] = format: in vivo, Sprague-Dawley rats; details: single-dose group (voriconazole 30 mg/kg); vonoprazan 10 mg/kg oral; rats
[2] = molecular target: vonoprazan metabolism in rat liver microsomes; test: Inhibition of vonoprazan metabolism by voriconazole in rat liver microsomes; format: in vitro ADME; details: RLM; for mode of inhibition of vonoprazan metabolism: Lineweaver–Burk plot, Ki ≠ αKi
Procedure, shortened: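 Rat liver microsomes were prepared in-house and used at 0.44 mg/mL, with 1 mM NADPH in 100 mM potassium phosphate (pH 7.4) in a 200 µL volume. Test inhibitor was at 0, 1.5, 3, 6 and 12 μM and substrate at 5, 10, 20 and 40 μM. Incubation ran 50 min at 37°C, was stopped by −80°C cooling, then acetonitrile plus IS was added. Substrate was quantified by LC-MS/MS, with Lineweaver–Burk and secondary plots giving Ki and αKi.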

[3] = 0-12 μM voriconazole, 5-40 μM vonoprazan, Lineweaver–Burk secondary plot

decrease of CLz/F compared with the control group [1]	pKi [2, 3]	αKi [2, 3]	Compound	mode of inhibition of vonoprazan metabolism [2]	mode of inhibition of vonoprazan metabolism ([2]; listed as voriconazole)
2.7 fold	–	–	CNCc1cc(-c2ccccc2F)n(S(=O)(=O)c2cccnc2)c1 [Vonoprazan, vonoprazan]	–	–
–	5.57	5.32 µM	C[C@@H](c1ncncc1F)[C@](O)(Cn1cncn1)c1ccc(F)cc1F [Voriconazole, voriconazole]	mixed inhibition	mixed type
